Measured values of several laboratories.
Lines come from different studies, so protocols differ.
Oprk1: Kappa-type opioid receptor (Oprk1, Mus musculus, UniProt P33534)
BCHE: Cholinesterase (BCHE, Homo sapiens, UniProt P06276)
MC4R: Melanocortin receptor 4 (MC4R, Homo sapiens, UniProt P32245)

Structure (SMILES) | target | test | test system | setting | endpoint | value
CC(C)[C@@H](CN1CCc2ccccc2C1)NC(=O)Cc1c[nH]c2ccccc12 | Oprk1 | ligand displacement, radioligand |  | 10 µM | inhibition | 89.1%
COc1cc(/C=C/C(=O)O)ccc1OCc1cn(CC(=O)Nc2ccccc2C)nn1 | BCHE | enzyme activity, inhibitor, Ellman |  | 40 µM | inhibition | 44.6%
[2H]c1c([2H])c([C@]2([2H])CCCN2C(=O)C(C)(C)Oc2ccc3cn[nH]c3c2)c([2H])c([2H])c1C([2H])([2H])[2H] | Peripheral plasma membrane protein CASK (CASK, Homo sapiens, UniProt O14936) | binding, competition with immobilised ligand |  | 1 µM | remaining binding | 89%
CCCC[C@H](NC(C)=O)C(=O)N[C@@H](C)C(=O)N[C@@H](Cc1c[nH]cn1)C(=O)N[C@@H](Cc1ccccc1)C(=O)N[C@@H](CCCNC(=N)N)C(=O)N[C@H](Cc1c[nH]c2ccccc12)C(=O)N[C@@H](CC(=O)O)C(=O)N[C@@H](CCCNC(=N)N)C(=O)N[C@@H](Cc1ccccc1)C(=O)N[C@@H](C(=O)N1CCC[C@@H]1C(N)=O)C(C)C | MC4R | cAMP, agonist | CHO-K1 |  | Emax | 100%
COc1cc(/C=C/C(=O)O)ccc1OCc1cn(CC(=O)Nc2ccc(Cl)cc2)nn1 | BCHE | enzyme activity, inhibitor, Ellman |  | 40 µM | inhibition | 22.2%
Cc1c(CC(=O)N[C@@H](CN2CCc3ccccc3C2)C(C)C)cccc1[N+](=O)[O-] | Oprk1 | ligand displacement, radioligand |  | 10 µM | inhibition | 95.1%
CC(C)CC(=O)OC[C@H]1O[C@@](C#N)(c2ccc3c(N)ncnn23)[C@H](O)[C@@H]1O | MC4R | cell-free assay |  | 20 µM | inhibition | 6%
CN1CCC[C@H]1c1cccnc1 | Muscarinic acetylcholine receptor M5 (CHRM5, Homo sapiens, UniProt P08912) | ligand displacement |  | 50 µM | inhibition | -4.76%
COc1cc(/C=C/C(=O)O)ccc1OCc1cn(CC(=O)Nc2ccc(C)cc2)nn1 | BCHE | enzyme activity, inhibitor, Ellman |  | 40 µM | inhibition | 48.5%
CC(C)[C@@H](CN1CCc2ccccc2C1)NC(=O)c1cccc(-c2cccc(O)c2)c1 | Oprk1 | ligand displacement, radioligand |  | 10 µM | inhibition | 94.2%
